Measured values: ChEMBL document CHEMBL4270660, “Design, synthesis, and systematic evaluation of 4-arylpiperazine- and 4-benzylpiperidine napthyl ethers as inhibitors of monoamine neurotransmitters reuptake” (Bioorg Med Chem, 2018)
Active and inactive are the calls of the source. No cut-off for these calls is given here.

Columns and labels:
[1] = target: T1, Sodium-dependent serotonin transporter (Homo sapiens, UniProt P31645); conditions: HEK293, at 1 µM
Target sequence in this assay (P31645 whole entry, looked up): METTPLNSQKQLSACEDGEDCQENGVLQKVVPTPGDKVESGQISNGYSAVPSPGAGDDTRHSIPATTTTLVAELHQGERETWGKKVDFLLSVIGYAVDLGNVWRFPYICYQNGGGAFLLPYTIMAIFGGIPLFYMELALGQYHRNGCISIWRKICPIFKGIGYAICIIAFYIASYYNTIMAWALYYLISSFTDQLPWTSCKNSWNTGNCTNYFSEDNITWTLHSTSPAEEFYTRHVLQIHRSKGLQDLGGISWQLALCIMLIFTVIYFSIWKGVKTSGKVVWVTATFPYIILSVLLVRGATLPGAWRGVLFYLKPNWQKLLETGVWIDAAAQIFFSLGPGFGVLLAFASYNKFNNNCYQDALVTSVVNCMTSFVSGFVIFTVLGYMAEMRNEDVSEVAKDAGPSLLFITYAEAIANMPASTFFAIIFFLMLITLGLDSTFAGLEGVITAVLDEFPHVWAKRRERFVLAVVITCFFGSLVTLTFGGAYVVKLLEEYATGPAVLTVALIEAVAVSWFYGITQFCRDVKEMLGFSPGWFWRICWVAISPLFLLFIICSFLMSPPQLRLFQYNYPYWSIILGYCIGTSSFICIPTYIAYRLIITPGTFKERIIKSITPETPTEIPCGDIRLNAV

[2] = target: T1, Sodium-dependent serotonin transporter; test: Inhibition of [3H]serotonin uptake at human SERT expressed in HEK293 cells after 15 to 20 mins by microbeta scintillation counting method; assay type: cell-based
Target sequence in this assay (P31645 whole entry): as the sequence (P31645 whole entry, looked up) above

[3] = target: T2, Sodium-dependent noradrenaline transporter (Homo sapiens, UniProt P23975); test: Inhibition of [3H]norepinephrine uptake at human NET expressed in HEK293 cells at 10 uM after 15 to 20 mins by microbeta scintillation counting method; assay type: cell-based
T2 sequence (P23975 whole entry): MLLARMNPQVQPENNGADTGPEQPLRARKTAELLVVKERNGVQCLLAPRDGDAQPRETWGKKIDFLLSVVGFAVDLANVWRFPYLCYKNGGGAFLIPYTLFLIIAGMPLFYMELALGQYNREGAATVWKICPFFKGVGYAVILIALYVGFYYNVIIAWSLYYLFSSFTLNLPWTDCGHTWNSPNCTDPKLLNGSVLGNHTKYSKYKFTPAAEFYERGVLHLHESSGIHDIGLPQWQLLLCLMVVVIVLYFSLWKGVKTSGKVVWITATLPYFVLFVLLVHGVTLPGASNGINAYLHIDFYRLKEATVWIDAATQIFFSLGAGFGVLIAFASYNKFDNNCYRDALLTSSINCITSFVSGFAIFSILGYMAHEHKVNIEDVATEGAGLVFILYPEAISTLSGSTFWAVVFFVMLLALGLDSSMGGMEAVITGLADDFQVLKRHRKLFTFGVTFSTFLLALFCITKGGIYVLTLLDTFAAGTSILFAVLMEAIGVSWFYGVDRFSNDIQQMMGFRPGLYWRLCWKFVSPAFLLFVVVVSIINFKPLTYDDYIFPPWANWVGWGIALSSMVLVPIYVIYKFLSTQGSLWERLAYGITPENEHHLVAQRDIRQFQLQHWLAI
Method in brief: (§1)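 HEK-293 cells transfected with the human transporter (DAT or NET) were given the radiolabeled substrate, [³H]-DA for DAT or [³H]-NE for NET, at 20 nM in the assay. Uptake was measured by liquid scintillation counting. Reference inhibitors were venlafaxine HCl, bupropion and GBR12909. Single-concentration lines are percent reuptake inhibition at the stated concentration.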

[4] = target: T2, Sodium-dependent noradrenaline transporter; test: Inhibition of [3H]norepinephrine uptake at human NET expressed in HEK293 cells after 15 to 20 mins by microbeta scintillation counting method; assay type: cell-based
Method in brief: as §1, with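 “counting.” for “counting. Reference inhibitors were venlafaxine HCl, bupropion and GBR12909.”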

[5] = target: T3, Sodium-dependent dopamine transporter (Homo sapiens, UniProt Q01959); test: Inhibition of [3H]dopamine uptake at human DAT expressed in HEK293 cells at 1 uM after 15 to 20 mins by microbeta scintillation counting method; assay type: cell-based
T3 sequence (Q01959 whole entry): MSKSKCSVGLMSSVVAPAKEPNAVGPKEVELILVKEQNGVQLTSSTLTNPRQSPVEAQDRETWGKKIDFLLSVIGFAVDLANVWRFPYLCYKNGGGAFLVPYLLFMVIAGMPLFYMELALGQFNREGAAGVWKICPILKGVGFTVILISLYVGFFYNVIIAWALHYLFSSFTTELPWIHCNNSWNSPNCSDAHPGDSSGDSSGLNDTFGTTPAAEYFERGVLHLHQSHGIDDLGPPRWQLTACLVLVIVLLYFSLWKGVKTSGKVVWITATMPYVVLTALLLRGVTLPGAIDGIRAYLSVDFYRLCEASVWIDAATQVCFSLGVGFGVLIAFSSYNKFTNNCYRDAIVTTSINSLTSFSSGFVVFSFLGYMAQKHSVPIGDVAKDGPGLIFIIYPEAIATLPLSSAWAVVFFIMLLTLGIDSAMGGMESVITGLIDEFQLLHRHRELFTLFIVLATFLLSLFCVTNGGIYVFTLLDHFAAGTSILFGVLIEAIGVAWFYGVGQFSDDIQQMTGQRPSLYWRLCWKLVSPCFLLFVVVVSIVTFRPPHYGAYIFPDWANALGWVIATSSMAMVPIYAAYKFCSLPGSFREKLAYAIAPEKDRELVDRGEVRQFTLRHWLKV
Method in brief: as §1

[6] = target: T2, Sodium-dependent noradrenaline transporter; test: Inhibition of [3H]norepinephrine uptake at NET (unknown origin)
Method in brief: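 HEK-293 cells transfected with human norepinephrine transporter (hNET). [³H]-NE at 20 nM as substrate, with uptake read by liquid scintillation counting. Reuptake inhibition recorded at 1 µM and 10 µM test compound, and IC50 derived.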

[7] = target: T1, Sodium-dependent serotonin transporter; test: Inhibition of [3H]serotonin uptake at SERT (unknown origin)
Method in brief: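 Human serotonin transporter (hSERT) expressed by transfection in HEK-293 cells. [³H]-5-HT at 20 nM, with uptake radioactivity counted by liquid scintillation. Percent reuptake inhibition measured at 1 µM and 10 µM, plus IC50 determination.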
Target sequence in this assay (P31645 whole entry): as the sequence (P31645 whole entry, looked up) above

[8] = target: T3, Sodium-dependent dopamine transporter; test: Inhibition of [3H]dopamine uptake at DAT (unknown origin)
Method in brief: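 HEK-293 cells transfected with human dopamine transporter (hDAT). Uptake of [³H]-DA at 20 nM, measured by liquid scintillation counting. Test compounds screened as % reuptake inhibition at 1 µM and 10 µM, and IC50 values determined.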

[9] = target: T2, Sodium-dependent noradrenaline transporter; conditions: HEK293, 1 uM
[10] = target: T3, Sodium-dependent dopamine transporter; test: Inhibition of [3H]dopamine uptake at human DAT expressed in HEK293 cells after 15 to 20 mins by microbeta scintillation counting method; assay type: cell-based
Method in brief: as §1

SMILES | inhibition [1] [%] | IC50 [2] [nM] | inhibition [3] [%] | inhibition [5] | further results
FC(F)(F)c1ccc(N2CCN(CCCCOc3ccc4ccccc4c3)CC2)cc1 | 59.2 | 680 | 68.3 |  | IC50 [4]: 20500 nM
CC(NC(C)(C)C)C(=O)c1cccc(Cl)c1 (stereo unspecified) |  |  | 61.5 | 78.3% | 
c1cnc(N2CCN(CCCCOc3ccc4ccccc4c3)CC2)nc1 | 32 |  | 31 |  | 
c1ccc(N2CCN(CCCCOc3ccc4ccccc4c3)CC2)cc1 | 41.2 |  | 86.4 |  | 
Fc1ccc(N2CCN(CCCCOc3ccc4ccccc4c3)CC2)cc1 | 71 | 3150 | 74.3 |  | IC50 [4]: 3710 nM
Clc1ccc(N2CCN(CCCCOc3ccc4ccccc4c3)CC2)c(Cl)c1 | 51 | 4320 | 67.7 |  | IC50 [4]: 9740 nM
c1ccc(N2CCN(CCCOc3ccc4ccccc4c3)CC2)cc1 | 27 |  | 79.6 |  | 
Clc1ccc(N2CCN(CCOc3ccc4ccccc4c3)CC2)cc1 | 20.1 |  | 28 | 2% | 
Cc1cccc(C)c1N1CCN(CCCOc2ccc3ccccc3c2)CC1 | 35.1 |  | 86.5 |  | 
Clc1ccc(N2CCN(CCCOc3ccc4ccccc4c3)CC2)cc1 | 28.4 |  | 25.7 |  | 
c1ccc(C2CCN(CCCn3nnnc3C(c3ccccc3)c3ccccc3)CC2)cc1 |  |  |  |  | IC50 [6]: 510 nM; IC50 [7]: > 10000 nM; IC50 [8]: 90 nM
Cc1cccc(C)c1N1CCN(CCCCOc2ccc3ccccc3c2)CC1 | 38.3 |  | 74.4 |  | 
c1ccc(N2CCN(CCOc3ccc4ccccc4c3)CC2)cc1 | 7.2 |  | 28 | 9% | 
Clc1cccc(N2CCN(CCCCOc3ccc4ccccc4c3)CC2)c1 | 27.5 |  | 63.7 |  | 
Clc1cccc(N2CCN(CCCOc3ccc4ccccc4c3)CC2)c1Cl | 37.5 |  | 45 |  | 
Fc1ccc(C(OCCN2CCN(c3ccccn3)CC2)c2ccc(F)cc2)cc1 |  | 570 |  |  | 
Brc1ccc(N2CCN(CCCOc3ccc4ccccc4c3)CC2)cc1 | 54.9 | 830 | 80 |  | IC50 [4]: 2850 nM
c1ccc(CC2CCN(CCCOc3ccc4ccccc4c3)CC2)cc1 | 51 | 990 | 92.2 |  | IC50 [4]: 2540 nM
Clc1cccc(N2CCN(CCCCOc3ccc4ccccc4c3)CC2)c1Cl | 36.8 |  | 60.7 |  | 
Clc1cccc(N2CCN(CCOc3ccc4ccccc4c3)CC2)c1 | 85.3 | 1860 | 83.1 | inactive | IC50 [4]: 5830 nM
c1cnc(N2CCN(CCOc3ccc4ccccc4c3)CC2)nc1 | 57 |  |  | inactive | 
Brc1ccc(N2CCN(CCOc3ccc4ccccc4c3)CC2)cc1 | 9 |  | 52.8 | 19% | 

SMILES | inhibition [1] [%] | IC50 [2] [nM] | inhibition [3] [%] | inhibition [5] | further results
COc1ccc(C(CN(C)C)C2(O)CCCCC2)cc1 (stereo unspecified) |  |  |  |  | inhibition [9]: 52.6%
c1ccc(N2CCN(CCCOc3ccc4ccccc4c3)CC2)nc1 | 46.2 |  | 68.7 |  | 
COc1ccccc1N1CCN(CCCCOc2ccc3ccccc3c2)CC1 | 51.3 | 5160 | 68 |  | IC50 [4]: 29700 nM
Fc1ccc(N2CCN(CCOc3ccc4ccccc4c3)CC2)cc1 | 60.5 | 2800 | 80.8 | 35.6% | IC50 [4]: 5130 nM
O=C(NCCCN1CCN(c2cccc(Cl)c2Cl)CC1)c1ccc2ccccc2c1 |  |  |  |  | IC50 [10]: > 10000 nM
c1ccc(N2CCN(CCOc3ccc4ccccc4c3)CC2)nc1 | 54 | 1080 | 66 | inactive | IC50 [4]: 23800 nM
O=C(NCCCN1CCC(Cc2ccccc2)CC1)c1ccc2ccccc2c1 |  |  |  |  | IC50 [7]: 100 nM; IC50 [8]: > 10000 nM
Fc1ccc(N2CCN(CCCOc3ccc4ccccc4c3)CC2)cc1 | 45.4 |  | 23.3 |  | 
c1ccc(N2CCN(CCCCOc3ccc4ccccc4c3)CC2)nc1 | 45.3 |  | 59 |  | 
Clc1ccc(N2CCN(CCCCOc3ccc4ccccc4c3)CC2)cc1 | 49 |  | 69.3 |  | 
Brc1ccc(N2CCN(CCCCOc3ccc4ccccc4c3)CC2)cc1 | 66.3 | 10700 | 66.3 |  | IC50 [4]: 25900 nM
Cc1cccc(C)c1N1CCN(CCOc2ccc3ccccc3c2)CC1 | 24.6 |  | 74.9 | 19% | 
c1cnc(N2CCN(CCCOc3ccc4ccccc4c3)CC2)nc1 | 23.8 |  | 47.3 |  | 
Fc1cccc(F)c1N1CCN(CCCn2nnnc2C(c2ccccc2)c2ccccc2)CC1 |  | > 10000 |  |  | 
COc1ccccc1N1CCN(CCOc2ccc3ccccc3c2)CC1 | 48.7 |  | 21 | 19% | 
Clc1cccc(N2CCN(CCOc3ccc4ccccc4c3)CC2)c1Cl | 26.7 |  | 20 | inactive | 
c1ccc(CC2CCN(CCCCOc3ccc4ccccc4c3)CC2)cc1 | 31.9 |  | 80.7 |  | 
COc1ccccc1N1CCN(CCCOc2ccc3ccccc3c2)CC1 | 56.4 | 1040 | 85.3 |  | IC50 [4]: 1200 nM
Clc1ccc(N2CCN(CCOc3ccc4ccccc4c3)CC2)c(Cl)c1 | 61.4 |  | 47.3 | 48.5% | 
FC(F)(F)c1ccc(N2CCN(CCOc3ccc4ccccc4c3)CC2)cc1 | 8.2 |  | 23.1 | 31.3% | 
c1ccc(CC2CCN(CCOc3ccc4ccccc4c3)CC2)cc1 | 12.1 |  |  | inactive | 
